By AC50 is commonly meant the concentration giving half of the maximal activity seen.

Several values for one entry are separate records, joined by “and”; a condition that tells them apart may be missing. Identical values can stand only once.

This assay deals with Candida albicans CaCi-2 growth, Alamar Blue fluorescence, 48 h. Description: single-agent growth inhibition of fluconazole-resistant C. albicans, dose response, CaCi-2 strain, Alamar Blue, dry powder, set 4 (AID 624006). In short, it runs like this: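 Material: fluconazole-resistant C. albicans CaCi-2; Input: inoculum A600 0.00015; Medium: RPMI 1640 with MOPS buffer, uridine and glucose; Control set: amphotericin 10 µM positive control; Incubation: 48 h static compound exposure at 37 °C, then 2 h Alamar Blue; Signal: Alamar Blue fluorescence.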
Background: The colour change of resazurin is a common sign of viable cells or microbes.
On to `CC1/C=C/C=C\C=C\C=C\C=C\C=C\C=C\C(O[C@H]2OC(C)C(O)C(N)C2O)CC2OC(O)(CC(O)CC(O)C(O)CCC(O)CC(O)CC(=O)OC(C)C(C)C1O)CC(O)C2C(=O)O` (some centres not stated), for which the AC50 was 64.5 nM. Consider `CCOC(=O)N1C(=O)C2(CCCCC2)N(c2ccc(F)cc2)C1=S`, for which the half-maximal activity concentration (AC50) is 39.9 nM. The figure for `CCOC(=O)N1C(=O)C2(CCCCC2)N(c2cccc(C)c2)C1=S` is 194 nM; for `CCOC(=O)N1C(=O)C2(CCCCC2)N(c2ccc(Cl)cc2)C1=S` it is 65.7 nM; for `CCOC(=O)N1C(=O)C2(CCCCC2)N(c2ccc(C)cc2)C1=S` it is 223 nM and 253 nM. As to `CCOC(=O)N1C(=O)C2(CCCCC2)N(c2ccc(C#N)cc2)C1=S`, the AC50 was 88.9 nM. As to `CCOC(=O)N1C(=O)C2(CCCCC2)N(c2ccccc2)C1=S`, the AC50 is 202 nM.
